From PubChem BioAssay AID1800 (The Scripps Research Institute Molecular Screening Center, 2009)
Out of some 290,000 compounds screened, about 1,600 (0.55%) were called active. The sample holds actives, similar compounds and a random draw of the others, so the mix is not that of the screen.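 Rule for the calls: active = inhibition above the mean of all tested compounds plus 3 SD, set per campaign (cut at about 35% in these data); inactive = the rest.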

System: Hepatitis C virus NS3 helicase
Test: inhibitors of HCV NS3 helicase, primary screen, biochemical, Cy5 molecular beacon fluorescence (AID 1800);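 note: 0% = DMSO wells and 100% = thioflavine S control wells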
Settings: NS3 helicase DNA unwinding, at 10.9 µM, stronger effect = higher value
Summary of the method: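 System: Hepatitis C virus NS3 helicase domain fragment enzyme | Reagent: Annealed dual-labelled DNA beacon duplex, ATP-started | Compound dosing: 10.9 µM single point, 0.8% DMSO | Incubation: 1 h reaction at 25 °C, ATP-initiated | Technique: Cy5 fluorescence | Evaluation: Percent inhibition from t60/t0 fluorescence ratio | Benchmarks: Low DMSO, high thioflavine S at 110 µM | Replication: Singlicate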

Question: Which inhibition does the source give for CC1(C)CC(=O)c2c(n(S(=O)(=O)c3ccccc3)c3ccc(NS(=O)(=O)c4ccccc4)cc23)C1 here?
Answer: -3.21% (inactive)

Question: Which inhibition does the source give for COc1ccc(C2C3=C(CCCC3=O)N(CC(=O)O)C3=C2C(=O)CCC3)cc1 here?
Answer: 2.66% (inactive)

Question: How did the inhibition turn out when CCC(C)NC(=O)C1c2ccccc2C(=O)N1Cc1ccccc1 (centres undefined) was run?
Answer: -11.1% (inactive)

Question: O=C1CCN(C(=S)NCCc2ccccc2)CC1 was tested. Which inhibition did it give?
Answer: -6.74% (inactive)

Question: For CCc1noc(C)c1C(=O)N1CCCC(N2CCN(c3ccc(F)cc3)CC2)C1 (centres undefined), which inhibition is on record?
Answer: 8.93% (inactive)

Question: For CC(=O)c1ccccc1OCc1ccc(C(=O)c2ccccc2)cc1, which inhibition is on record?
Answer: -8.3% (inactive)

Question: Which inhibition does the source give for Cc1cccc(OCC(=O)NCCCNC(=O)c2ccccn2)c1 here?
Answer: 4.84% (inactive)

Question: CCCN1CCn2c3c(c4cc(Br)ccc42)CCCC31 (centres undefined) was tested. Which inhibition did it give?
Answer: -17.6% (inactive)

Question: For Cc1ccccc1/C=C\c1nc(O)c([N+](=O)[O-])c(=O)[nH]1, which inhibition is on record?
Answer: 9.37% (inactive)

Question: Which inhibition does the source give for CS(=O)(=O)C1=NN2C(=N)/C(=C\c3ccc(OCCOc4ccccc4)cc3)C(=O)N=C2S1 here?
Answer: 7.31% (inactive)

Question: For CC1=C(C(=O)OCC2CCCCC2)C(c2ccc(F)cc2)NC(=O)N1 (centres undefined), which inhibition is on record?
Answer: 0.43% (inactive)

Question: With COCCNC(=O)Nc1ccc2nc(-c3ccco3)c(-c3ccco3)nc2c1 as the molecule, how does the inhibition read?
Answer: 42.2% (active)

Question: Which inhibition does the source give for COc1ccc(/C=C2\SC(=S)N(CCC(=O)Nc3ccccn3)C2=O)cc1OC here?
Answer: -1.07% (inactive)

Question: Which inhibition does the source give for COc1ccc(Cl)cc1NC(=O)CN(C)C(=O)CCCc1c[nH]c2ccccc12 here?
Answer: -11.3% (inactive)

Question: For COc1ccc(/C=C2\SC(=S)N(CCCC(=O)NC3CCCC3)C2=O)cc1OC, which inhibition is on record?
Answer: 19% (inactive)

Question: COc1ccc(NC(=S)N2CCC(NC(=O)c3cccc(F)c3)CC2)cc1 was tested. Which inhibition did it give?
Answer: 5.28% (inactive)

Question: Which inhibition does the source give for CN(CCc1ccccc1)c1ccc([N+](=O)[O-])cn1 here?
Answer: -0.4% (inactive)

Question: Which inhibition does the source give for CC1CN(C(=S)Nc2cccc(F)c2)CC(C)O1 (centres undefined) here?
Answer: -3.8% (inactive)

Question: With CC(=O)Nc1ccc(NC(=O)COc2ncnc3ccccc23)cc1 as the molecule, how does the inhibition read?
Answer: 8.73% (inactive)

Question: Which inhibition does the source give for COc1cc(CNC2CCCC2)c(Br)cc1OCc1ccccc1 here?
Answer: -30.4% (inactive)

Question: With COc1ccc(/C=C(/NC(=O)c2ccccc2)C(=O)Nc2cccc(C(=O)O)c2)cc1 as the molecule, how does the inhibition read?
Answer: 3.56% (inactive)

Question: For COc1cc(NS(=O)(=O)c2ccc(NC(=S)NC(=O)c3ccccc3)cc2)nc(OC)n1, which inhibition is on record?
Answer: 11% (inactive)

Question: How did the inhibition turn out when CC(=O)N(C)c1ccc(NC(=O)C(F)(F)F)cc1 was run?
Answer: -2.62% (inactive)

Question: For CCc1cc2c(=O)n(-c3ccccc3)c(SCC(=O)O)nc2s1, which inhibition is on record?
Answer: 5.68% (inactive)

Question: COCCN(C(=O)CCC(=O)Nc1ccccn1)C(C(=O)NCCC(C)C)c1ccc(OC)cc1 (centres undefined) was tested. Which inhibition did it give?
Answer: 0.66% (inactive)

Question: How did the inhibition turn out when Cc1cc(C)n(CCC(=O)N2CCN(S(=O)(=O)c3ccc(C)c(C)c3)CC2)n1 was run?
Answer: -5.54% (inactive)

Question: Fc1ccc(-c2ccc(-c3nn4c(-c5ccco5)nnc4s3)o2)cc1 was tested. Which inhibition did it give?
Answer: 40.9% (active)

Question: COc1ccc(NC(=O)CCN2C(=O)/C(=C/c3ccc4c(c3)OCO4)SC2=S)cc1 was tested. Which inhibition did it give?
Answer: -4.44% (inactive)

Question: Which inhibition does the source give for O=c1c2c(-c3ccccc3)ccnc2[nH]n1-c1ccccc1 here?
Answer: 47.7% (active)

Question: How did the inhibition turn out when COc1ccc(/C=N/OCc2ccccc2C#N)c(OC)c1 was run?
Answer: -11.6% (inactive)

Question: With CCCn1c(C2CCCN2c2nc(-c3ccc(C)cc3)cs2)nc2cc(Cl)c(N3CCCCC3)cc21 (centres undefined) as the molecule, how does the inhibition read?
Answer: 35.5% (inactive)

Question: For O=C(c1cccc(-n2cccc2)c1)N1CCN(S(=O)(=O)c2ccc(F)cc2)CC1, which inhibition is on record?
Answer: 77% (active)

Question: Which inhibition does the source give for CCCn1cc(S(=O)(=O)c2ccc(C)cc2)c(=O)c2cc(OCC)ccc21 here?
Answer: -5.21% (inactive)

Question: With Cc1ccc(C(=O)/C=C/Nc2ccc(S(=O)(=O)Nc3onc(C)c3C)cc2)cc1 as the molecule, how does the inhibition read?
Answer: 23.3% (inactive)

Question: Which inhibition does the source give for COC(=O)C1=C(C)N(C(C)c2ccccc2)C(=O)/C1=C\c1ccco1 (centres undefined) here?
Answer: 20.9% (inactive)

Question: How did the inhibition turn out when O=C(CCC(=O)n1ncc2ccccc21)NCc1ccccc1Cl was run?
Answer: 12.6% (inactive)

Question: Cc1cccc(CCNS(=O)(=O)c2ccc(S(=O)(=O)NC3CCCC3)cc2)c1 was tested. Which inhibition did it give?
Answer: -9.33% (inactive)

Question: O=C(O)c1cc(S(=O)(=O)NC2CCCc3ccccc32)ccc1O (centres undefined) was tested. Which inhibition did it give?
Answer: 7.44% (inactive)

Question: COc1ccc(CNS(=O)(=O)c2ccc(NC(=O)N3CCCCC3)cc2)cc1 was tested. Which inhibition did it give?
Answer: -6.52% (inactive)

Question: O=c1c(-c2cccc(Cl)c2)c[nH]n1-c1ccccc1 was tested. Which inhibition did it give?
Answer: 4.7% (inactive)

Question: Which inhibition does the source give for COc1ccc(C2/C(=C(/O)c3ccccc3)C(=O)C(=O)N2C)c(OC)c1 (centres undefined) here?
Answer: 3.37% (inactive)

Question: Which inhibition does the source give for Cc1cccc(N=C2NC(=O)/C(=C/c3cn(C)c4ccccc34)S2)c1 here?
Answer: -2.21% (inactive)

Question: For CC(C)c1ccc(Nc2nnc(SCC(=O)c3nnc(-c4ccccc4)o3)s2)cc1, which inhibition is on record?
Answer: 42.3% (active)

Question: How did the inhibition turn out when CC(=O)Nc1ccc(NC(=O)CCCNC(=O)c2ccc(Cl)cc2)cc1 was run?
Answer: -9.29% (inactive)

Question: For Cc1ccc2nc3c(cc(C(=O)NCCc4ccccc4)c(=N)n3CC3CCCO3)c(=O)n2c1 (centres undefined), which inhibition is on record?
Answer: -6.17% (inactive)

Question: How did the inhibition turn out when CCOC(=O)C1=C(O)/C(=C/c2cc(C)n(-c3ccccc3)c2C)N=C1C was run?
Answer: 46.3% (active)

Question: With CCOc1ccc(N(C(=O)c2snc(C(N)=O)c2N)C(C(=O)NCC2CCCO2)c2c[nH]c3ccccc23)cc1 (centres undefined) as the molecule, how does the inhibition read?
Answer: -29.3% (inactive)

Question: With COc1cc(-c2nn3c(-c4cccc(C)c4)nnc3s2)cc(OC)c1OC as the molecule, how does the inhibition read?
Answer: 12.9% (inactive)

Question: C=CCn1c(=NC(=O)c2cccs2)sc2cc(NC(C)=O)ccc21 was tested. Which inhibition did it give?
Answer: -8.84% (inactive)

Question: How did the inhibition turn out when O=[N+]([O-])c1cc(Cl)cc(/C=N/NC(=S)Nc2cc(S(=O)(=O)N3CCOCC3)ccc2Cl)c1O was run?
Answer: 40.4% (active)

Question: With Cc1ccc(C(=O)O)cc1-c1ccc(/C=C2\SC(=O)N(CC(=O)Nc3ccc4c(c3)OCO4)C2=O)o1 as the molecule, how does the inhibition read?
Answer: 46.3% (active)

Question: With Cc1cc(C)c2nc(-c3ccco3)cc(C(=O)O)c2c1 as the molecule, how does the inhibition read?
Answer: 37.2% (active)

Question: With Cc1ccc(C2Nc3cccc4cccc(c34)N2)cc1 as the molecule, how does the inhibition read?
Answer: 38.8% (active)

Question: For O=S(=O)(NC1CC1)c1ccc(Cl)cc1, which inhibition is on record?
Answer: 4.09% (inactive)

Question: For Cc1cc(N2C(=O)C(=O)/C(=C(/O)c3ccc(Cl)cc3)C2c2cccc(Br)c2)no1 (centres undefined), which inhibition is on record?
Answer: 24.4% (inactive)

Question: How did the inhibition turn out when CCOC(=O)c1nnn(-c2nonc2OC)c1-c1ccccc1 was run?
Answer: 5.43% (inactive)

Question: How did the inhibition turn out when COc1ccc(CC(=O)N/N=C(\C)c2ccccn2)cc1 was run?
Answer: 8.79% (inactive)

Question: CCN(CC)CCOc1ccc2c(c1)C(=NNC(=O)c1ccccn1)c1cc(OCCN(CC)CC)ccc1-2 was tested. Which inhibition did it give?
Answer: 41% (active)

Question: Which inhibition does the source give for Cc1ccc(-c2nn(-c3ccccc3)cc2/C=N/NC(=O)c2ccc3c(c2)OCO3)cc1 here?
Answer: 3.37% (inactive)

Question: For O=C(O)CCCC(=O)N1N=C(c2ccco2)CC1c1ccco1 (centres undefined), which inhibition is on record?
Answer: 1.26% (inactive)

Question: CCCOc1ccc(C2C(C(=O)c3ccc(C)o3)=C(O)C(=O)N2CCCn2ccnc2)cc1 (centres undefined) was tested. Which inhibition did it give?
Answer: -15.3% (inactive)

Question: O=C(N/N=C/c1ccco1)c1csc2c1CCCC2 was tested. Which inhibition did it give?
Answer: 42.9% (active)

Question: With CC1CCN(S(=O)(=O)c2ccc(NC(=O)C3CC(=O)N(c4ccccc4)C3)cc2)CC1 (centres undefined) as the molecule, how does the inhibition read?
Answer: -43.1% (inactive)

Question: Which inhibition does the source give for COc1ccccc1N1CCN(C(=O)CCS(=O)(=O)c2ccc3c(c2)NC(=O)C(C)S3)CC1 (centres undefined) here?
Answer: 38.1% (active)

Question: For Cc1ccc(S(=O)(=O)N2CCN(C)CC2)cc1C(=O)NC1CCCCC1, which inhibition is on record?
Answer: 0.44% (inactive)

Question: For Cc1ccc(Nc2ncnc3c2cnn3C)c(C)c1, which inhibition is on record?
Answer: 5.11% (inactive)

Question: COc1cc(CN2CCC(C(N)=O)CC2)ccc1OCc1ccccc1 was tested. Which inhibition did it give?
Answer: -5.96% (inactive)

Question: How did the inhibition turn out when CCOc1ccc(CN2CCNC(=O)C2CC(=O)NCCCC2CCCC2)cc1 (centres undefined) was run?
Answer: -18.7% (inactive)

Question: Which inhibition does the source give for COc1ccc(N(C(=O)c2snc(C(N)=O)c2N)C(C(=O)NC2CCCC2)c2ccc(C)o2)c(OC)c1 (centres undefined) here?
Answer: -6.52% (inactive)
